Measured values from ChEMBL document CHEMBL2321842, “Rapid Determination of Ionization Constants (pK a) by UV Spectroscopy Using 96-Well Microtiter Plates” (ACS Med Chem Lett, 2013).

experiment: Dissociation constant, pKa of the compound at pH 3 to 12 by UV spectroscopy; type: physicochemical
In short: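 UV-spectrophotometric titration in microplate wells. 10 mM DMSO stock diluted into buffers to 0.2 mM final (0.1 mM if spectra saturated), 2% v/v DMSO. Buffers: acetate, phosphate, borax, glycine/NaOH, pH 3–12.6, ionic strength 0.1 M (KCl), 30 °C. Spectra read at 2 nm resolution. Total absorbance difference at two analytical wavelengths fitted against pH by nonlinear regression. Mean of ≥3 independent runs ± SD.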

Compared with `O=[N+]([O-])c1c[nH]cn1`, `O=[N+]([O-])c1ccc(O)cc1` [P-NITROPHENOL] is lower in pKa: 9.2 for the first, 6.87 for the second.

First: CCON1CCN/C1=N\c1ccc(NC(=O)Nc2ccc(/N=C3\NCCN3OCC)cc2)cc1
Second: CCON1CCN/C1=N/c1ccc(C(=O)Nc2ccc(/N=C3\NCCN3OCC)cc2)cc1
The pKa of the first is higher: 8.27 for the first, 7.34 for the second.

`O=C(Nc1ccc(/N=C2\NCCN2O)cc1)c1ccc(/N=C2/NCCN2O)cc1` and `CON1CCN/C1=N/c1ccc(C(=O)Nc2ccc(/N=C3\NCCN3OC)cc2)cc1` are within 0.2 log units of each other in pKa: 7.43 for the first, 7.27 for the second.

`ON1CCN/C1=N/c1ccc(CCc2ccc(/N=C3\NCCN3O)cc2)cc1` and `CON1CCN/C1=N/c1ccc(CCc2ccc(/N=C3\NCCN3OC)cc2)cc1` are within 0.2 log units of each other in pKa: 7.97 for the first, 8.01 for the second.

`CCON1CCN/C1=N/c1ccc(CCc2ccc(/N=C3\NCCN3OCC)cc2)cc1` and `CON1CCN/C1=N\c1ccc(NC(=O)Nc2ccc(/N=C3\NCCN3OC)cc2)cc1` are within 0.2 log units of each other in pKa: 8.01 for the first, 7.95 for the second.

Going from `Cc1nc2ccccc2[nH]1` to `Clc1cccc(Cl)c1N=C1NCCN1` [CLONIDINE], the pKa rises from 6.22 to 8.14.

Going from `c1cc(NC2=NCCN2)ccc1CCc1ccc(NC2=NCCN2)cc1` to `O=C(Nc1ccc(NC2=NCCN2)cc1)Nc1ccc(NC2=NCCN2)cc1`, the pKa falls from 10.7 to 10.3.

`N=C(N)Oc1ccc(Oc2ccc(OC(=N)N)cc2)cc1` gave a pKa of 10.7.
